Measured values from ChEMBL document CHEMBL4725241, “Discovery of BMS-986235/LAR-1219: A Potent Formyl Peptide Receptor 2 (FPR2) Selective Agonist for the Prevention of Heart Failure” (J Med Chem, 2020).
Calls of active or inactive are those of the source. No cut-off for these calls is given here.

What was measured:
[1] = biological target: T1, N-formyl peptide receptor 2 (Homo sapiens, UniProt P25090); assay: Agonist activity at human FPR2 expressed in HEK 293 cells co-expressing Galpha15 measured every 1.5 sec for 80 sec by Fluo-4 NW staining based scanning fluorometric method; format: cell-based, HEK293
T1 sequence (P25090 whole entry): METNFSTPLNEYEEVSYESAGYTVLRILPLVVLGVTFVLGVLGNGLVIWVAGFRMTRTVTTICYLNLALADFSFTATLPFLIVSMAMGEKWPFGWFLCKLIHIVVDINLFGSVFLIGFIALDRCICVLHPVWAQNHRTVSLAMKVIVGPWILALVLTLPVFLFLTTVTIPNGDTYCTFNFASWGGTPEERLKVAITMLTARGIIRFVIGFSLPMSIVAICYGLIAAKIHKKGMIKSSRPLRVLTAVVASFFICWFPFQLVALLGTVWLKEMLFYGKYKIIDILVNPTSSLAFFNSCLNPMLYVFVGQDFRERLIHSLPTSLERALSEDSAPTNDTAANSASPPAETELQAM
Outline: (§1)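 HEK293 cells were transiently co-transfected with FPR plus Gα15 (Lipofectamine 2000), then reseeded after 24 h on poly-D-lysine plates and grown one more day. Cells were loaded with Fluo-4 NW for 45 min at 37°C. Compound was added and fluorescence (ex 485/em 525 nm) read for 80 s at 1.5 s intervals. Response = maximal peak minus basal.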

[2] = biological target: T2, Formyl peptide receptor 2 (Mus musculus, UniProt O88536); assay: Agonist activity at mouse FPR2 expressed in HEK 293 cells co-expressing Galpha15 measured every 1.5 sec for 80 sec by Fluo-4 NW staining based scanning fluorometric method; format: cell-based, HEK293; outline: as §1
T2 sequence (O88536 whole entry): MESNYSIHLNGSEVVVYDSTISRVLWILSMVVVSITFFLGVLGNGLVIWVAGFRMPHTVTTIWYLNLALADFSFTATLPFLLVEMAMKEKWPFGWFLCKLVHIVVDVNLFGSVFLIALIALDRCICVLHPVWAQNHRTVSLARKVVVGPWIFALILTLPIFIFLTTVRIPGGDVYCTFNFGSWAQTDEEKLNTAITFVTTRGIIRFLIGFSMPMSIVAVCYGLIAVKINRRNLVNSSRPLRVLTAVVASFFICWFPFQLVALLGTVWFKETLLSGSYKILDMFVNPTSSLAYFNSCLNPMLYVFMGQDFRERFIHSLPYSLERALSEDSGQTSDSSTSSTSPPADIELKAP

[3] = biological target: T1, N-formyl peptide receptor 2; assay: Agonist activity at human FPR2 expressed in CHO-K1 cells assessed as stimulation of beta-arrestin recruitment; format: cell-based
Mus musculus [4] = assay: Cardioprotective activity in C57BL/6 mouse model of LAD coronary artery ligation-induced myocardial infarction assessed as reduction in LV chamber area at 0.3 mg/kg, po and measured after 28 days; format: functional, organism-based; settings: time 28.0 day
Outline: (§2)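 Male C57BL/6 mice (10-12 weeks) underwent permanent LAD ligation under ketamine/xylazine, with shams having an untightened suture. Compound (0.3 mg/kg/d) or vehicle was given by oral gavage once daily (5 mL/kg) from post-MI day 4 for 24 days. Endpoints were taken at 28 days post-MI; scar length was quantified from LV cross sections.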

Mus musculus [5] = assay: Cardioprotective activity in C57BL/6 mouse model of LAD coronary artery ligation-induced myocardial infarction assessed as reduction in heart weight at 0.3 mg/kg, po and measured after 28 days; format: functional, organism-based; settings: time 28.0 day; outline: as §2
[6] = Total clearance in Crl:CD1(ICR) mouse at 0.5 mg/kg, iv by LC-MS/MS analysis; format: ADME, organism-based; settings: in vivo
Outline: (§3)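 Male animals received intravenous solution in DMSO/PEG400/saline (5/47.5/47.5). EDTA plasma was extracted with methanol/acetonitrile (1:1) plus internal standard and quantified by LC-MS/MS. AUC0-inf was calculated by the trapezoidal rule with terminal-phase kel extrapolation.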

[7] = Total clearance in Crl:CD(SD) rat at 1 mg/kg, iv by LC-MS/MS analysis; format: ADME, organism-based; settings: in vivo; outline: as §3
[8] = Total clearance in Beagle dog at 1 mg/kg, iv by LC-MS/MS analysis; format: ADME, organism-based, Canis lupus familiaris; settings: in vivo; outline: as §3
[9] = Cmax in Beagle dog at 1 mg/kg, po by LC-MS/MS analysis; format: ADME, organism-based, Canis lupus familiaris; set-up: route oral, dose 1 mg/kg; settings: in vivo
Outline: (§4)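 Male animals dosed orally with a suspension in 0.5% MC. Blood was taken into EDTA 2K capillaries and plasma was stored frozen. Plasma was mixed with methanol/acetonitrile (1:1) plus internal standard, centrifuged, and drug was measured by LC-MS/MS. AUC0-inf was obtained by the trapezoidal rule, extrapolated with kel from the terminal phase. t1/2 = ln2/kel.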

[10] = Cmax in cynomolgus monkey at 3 mg/kg, po by LC-MS/MS analysis; format: ADME, organism-based, Macaca fascicularis; set-up: route oral, dose 3 mg/kg; settings: in vivo; outline: as §4
[11] = Half life in Crl:CD(SD) rat at 1 mg/kg, po by LC-MS/MS analysis; format: ADME, organism-based; settings: in vivo; outline: as §4
[12] = Half life in Beagle dog at 1 mg/kg, po by LC-MS/MS analysis; format: ADME, organism-based, Canis lupus familiaris; settings: in vivo; outline: as §4
[13] = AUC (0 to infinity) in Crl:CD(SD) rat at 1 mg/kg, po by LC-MS/MS analysis; format: ADME, organism-based; set-up: time infinity, route oral, dose 1 mg/kg; settings: in vivo; outline: as §4
[14] = AUC (0 to infinity) in Beagle dog at 1 mg/kg, po by LC-MS/MS analysis; format: ADME, organism-based, Canis lupus familiaris; set-up: route oral, time infinity, dose 1 mg/kg; settings: in vivo; outline: as §4
[15] = Oral bioavailability in BALB/cCrSlc mouse at 1 mg/kg by LC-MS/MS analysis; format: ADME, organism-based; settings: in vivo
Outline: (§5)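 Oral bioavailability = (AUC0-inf,po/dose po)/(AUC0-inf,iv/dose iv) × 100. Oral dosing used a 0.5% MC suspension. IV dosing used a DMSO/PEG400/saline (5/47.5/47.5) solution, with CD1(ICR) mice for the iv arm. Plasma drug levels were measured by LC-MS/MS after methanol/acetonitrile extraction with internal standard.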

[16] = Oral bioavailability in Crl:CD(SD) rat at 1 mg/kg by LC-MS/MS analysis; format: ADME, organism-based; settings: in vivo; outline: as §5
[17] = Oral bioavailability in cynomolgus monkey at 3 mg/kg by LC-MS/MS analysis; format: ADME, organism-based, Macaca fascicularis; settings: in vivo; outline: as §5
[18] = Clearance in rat liver microsome at 0.1 umol/l and measured for 60 mins by LC-MS/MS analysis; format: ADME; settings: microsomes, 1 h, 0.1 µM, dose 0.1 µmol/L
Outline: (§6)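 Liver microsomes (1 mg protein/mL final) with an NADPH regenerating system were preincubated 5 min at 37°C, then given 0.1 µmol/L compound. Samples were taken at 0-60 min, quenched in methanol/acetonitrile with internal standard, and analysed by LC-MS/MS. Runs were in triplicate. kel came from 5-30 min points. CLint = kel/protein concentration (mL/min/mg protein).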

[19] = Clearance in human liver microsome at 0.1 umol/l and measured for 60 mins by LC-MS/MS analysis; format: ADME; settings: microsomes, 1 h, 0.1 µM, dose 0.1 µmol/L; outline: as §6
[20] = Clearance in dog hepatocytes at 0.1 umol/l and measured for 6 hrs by LC-MS/MS analysis; format: ADME, cell-based, Canis lupus familiaris, Hepatocyte; settings: dose 0.1 µmol/L, read-out: CLH
Outline: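 Hepatocytes (1 × 10⁶ cells/mL) in modified Krebs–Henseleit buffer were preincubated 5 min at 37°C, then given 0.1 µmol/L compound. Samples were taken at 0, 1, 2, 4 and 6 h and analysed by LC-MS/MS, in duplicate. kel came from 0-2 h points. CLint was scaled by hepatocellularity and liver weight (mL/min/kg).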

**Q.** For `COc1cc(F)c([C@@H]2CNC(=O)[C@H]2NC(=O)Nc2ccccc2)c(F)c1` [BMS-986235], which EC50 [1] is on record?
**A.** 0.41 nM

**Q.** And the EC50 [2]?
**A.** 3.4 nM

**Q.** What about the EC50 [3] of the same molecule?
**A.** 130 nM

**Q.** And the Activity (Mus musculus [4])?
**A.** Active

**Q.** What about the Activity (Mus musculus [5]) of the same molecule?
**A.** Active

**Q.** What about the clearance [6] of the same molecule?
**A.** 90 mL/min/kg

**Q.** And the clearance [7]?
**A.** 49 mL/min/kg

**Q.** And the clearance [8]?
**A.** 6.6 mL/min/kg

**Q.** And the Cmax [9]?
**A.** 820 nM

**Q.** What about the Cmax [10] of the same molecule?
**A.** 800 nM

**Q.** And the half-life [11]?
**A.** 3.8 h

**Q.** What about the half-life [12] of the same molecule?
**A.** 2.5 h

**Q.** What about the AUC(0-inf) [13] of the same molecule?
**A.** 0.64 µM·h

**Q.** What about the AUC(0-inf) [14] of the same molecule?
**A.** 5.7 µM·h

**Q.** What about the bioavailability [15] of the same molecule?
**A.** 24%

**Q.** And the bioavailability [16]?
**A.** 67%

**Q.** What about the bioavailability [17] of the same molecule?
**A.** 49%

**Q.** And the CLH [18]?
**A.** 21 µL/min/mg

**Q.** What about the CLH [19] of the same molecule?
**A.** 3.3 µL/min/mg

**Q.** What about the CLint scaled at 0.1 µM [20] of the same molecule?
**A.** 50 mL/min/kg
